The sample as a whole holds a higher share of hits than the screen did.
Myeloid diff 2 = compounds promoting myeloid differentiation. AID 624256. actives 1% (n = 360,000). calls only at 10 µM. ER-HoxA9 myeloid progenitors, lysozyme-GFP differentiation, flow cytometry;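 active means normalized GFP-positive differentiation at or above the plate's own cutoff, the solvent-only control mean plus 3 SD; inconclusive means no clear call, values can overlap the other calls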;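 further: cells exposed to compound for four days before flow analysis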
Xi reactivation = X-chromosome reactivation activator; XiGFP mouse fibroblasts, % GFP-positive cells imaging, 3 d; cells co-treated with 5-aza-dC sensitizer; scaled so ellipticine positive control = 100%; activation, % at 7.58 µM; actives 0.055% (n = 360,000); AID 743238;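 active means mean normalized replicate activation at least 10% and every replicate at or above 10%; inconclusive means only one of the two criteria met; inactive means mean below 10% and not all replicates reach 10%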;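 further: 0% = median of on-plate neutral control wells and 100% = ellipticine 6 µM median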
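System: 68-5-11 XiGFP fibroblast line | Buffer or medium: DMEM containing 5-aza-dC | Compound: Single point | Times: Compounds 3 days, fix/stain 15 min at room temperature | Benchmarks: Positive control ellipticine, 6 µM final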
ABCB6 inh 2 = blocks the human ABCB6 transporter; Q9NP58; K562-ABCB6 porphyrin accumulation, flow cytometry, 1 h; hits give low values; fluorescence ratio to DMSO, % at 10 µM; actives 0.19% (n = 360,000); AID 602162;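 active means fluorescence ratio to DMSO below 75%, the collection mean minus 3 SD; inconclusive means too few cells collected in the well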;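 further: signal is porphyrin accumulated inside mitochondria; 100% equals median channel fluorescence of DMSO control wells; lower ratio means ABCB6 inhibition with less porphyrin fluorescence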
Target sequence (Q9NP58 whole entry, looked up): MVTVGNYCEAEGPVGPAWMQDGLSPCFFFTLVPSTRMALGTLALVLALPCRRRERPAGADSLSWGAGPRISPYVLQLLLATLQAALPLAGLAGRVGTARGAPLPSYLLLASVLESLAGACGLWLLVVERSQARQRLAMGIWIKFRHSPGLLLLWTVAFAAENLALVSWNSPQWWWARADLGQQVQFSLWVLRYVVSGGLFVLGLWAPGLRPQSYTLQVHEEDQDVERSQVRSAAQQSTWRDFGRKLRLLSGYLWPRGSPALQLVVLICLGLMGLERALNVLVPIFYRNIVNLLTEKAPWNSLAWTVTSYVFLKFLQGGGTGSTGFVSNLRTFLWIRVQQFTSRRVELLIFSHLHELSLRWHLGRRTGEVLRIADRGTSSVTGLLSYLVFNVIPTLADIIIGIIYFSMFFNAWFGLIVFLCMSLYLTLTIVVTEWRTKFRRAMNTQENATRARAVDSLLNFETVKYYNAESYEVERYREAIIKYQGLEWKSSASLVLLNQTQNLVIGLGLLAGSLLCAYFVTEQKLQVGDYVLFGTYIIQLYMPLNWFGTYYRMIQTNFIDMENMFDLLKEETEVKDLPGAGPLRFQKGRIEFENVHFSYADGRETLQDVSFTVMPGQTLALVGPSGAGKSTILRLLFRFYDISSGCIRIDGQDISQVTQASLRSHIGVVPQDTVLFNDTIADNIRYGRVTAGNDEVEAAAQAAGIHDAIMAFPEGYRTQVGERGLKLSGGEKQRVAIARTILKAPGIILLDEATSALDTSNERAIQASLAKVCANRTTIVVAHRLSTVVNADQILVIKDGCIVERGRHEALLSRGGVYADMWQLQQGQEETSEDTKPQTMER
Myeloid diff = promotes myeloid progenitor differentiation. shares compounds with Myeloid diff 2. calls only. ER-HoxA9 myeloid progenitors, GFP/Mac1 double-positive flow. AID 651706. actives 2% (n = 2,300);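 active means share of green or green-and-red cells above 9 and 9% in run 1 or 4 and 3% in run 2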
GFP autofluor = flagged as fluorescent in myeloid differentiation counter-screen; shares compounds with Myeloid diff 2; ER-HoxA9 myeloid progenitors, no estrogen, GFP autofluorescence flow cytometry; vehicle wells 0%, positive control 100%; fluorescence response, % (no concentration beside the values); actives 7.4% (n = 2,300); AID 651707;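 active means over 5% cells positive for green fluorescent reporter, or over 2% positive for both it and APC stain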;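 further: range taken on the double positive population between DMSO and positive control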
Starred values were filed as active, the others as inactive; i = inactive; ? = inconclusive; . = no result shown; + = active, no number.

SMILES	Myeloid diff 2	Xi reactivation	ABCB6 inh 2	others
CCCC(c1nnnn1C(C)(C)C)N1CCN(C(=O)c2ccco2)CC1 (stereo not given)	+	0	102	Myeloid diff=i;GFP autofluor=0
CCCCNC(=O)CCc1nc2cccnc2n1Cc1ccccc1	+	0	107	Myeloid diff=i;GFP autofluor=0
CC(=O)N1[C@H](CO)[C@@H](c2ccccc2)[C@H]1CN(C(=O)NC(C)C)C1CCCC1	.	0	.
COc1ccc(-c2cncc3nccn23)cc1OC	i	0	96
NC(=O)c1nsc(C(=O)N(CCc2ccccc2)C(C(=O)NC2CCCC2)c2ccco2)c1N (stereo not given)	i	.	97
COc1ccc(S(=O)(=O)N2C[C@@H](O)COC[C@@H]3O[C@@H](CC(=O)N[C@H]4CCN(Cc5ccccc5)C4)CC[C@H]32)cc1	.	0	.
COCCCNCCCCOc1ccccc1-c1ccccc1	i	0	99	Myeloid diff=i;GFP autofluor=0
C[C@@H](O)C#Cc1ccc2c(c1)O[C@H](CN(C)CC1CC1)[C@@H](C)CN([C@@H](C)CO)S2(=O)=O	.	-1	.
CN1C(=O)c2cc(NC(=O)C3CC3)ccc2OC[C@H]2O[C@H](CC(=O)NCC3CCCCC3)CC[C@H]21	.	0	.
CCNC(=O)C[C@H]1C=C[C@H](NS(=O)(=O)c2ccc(C)cc2)[C@@H](CO)O1	.	-1	.
CN(C)c1ccc(-c2sc(Nc3ccccc3)n[n+]2-c2ccc(F)cc2)cc1	i	0	377
Cc1c(OCc2ccccc2)c(=O)ccn1Cc1ccccc1	i	.	107
CCC(CO)Oc1cc(NCc2ccc(Cl)cc2)c2ncn(C(C)C)c2c1 (stereo not given)	i	0	103	Myeloid diff=i;GFP autofluor=1
O=S1(=O)N=C(N2CCN(Cc3ccccc3)CC2)c2ccccc21	+	.	94	Myeloid diff=i;GFP autofluor=0
CCCNC(=O)N1[C@H](CNC(C)=O)[C@H](c2ccc(C3=CCCC3)cc2)[C@@H]1CO	.	0	.
CCOc1ccc(NS(=O)(=O)c2ccc(NS(=O)(=O)c3ccccc3)cc2)cc1	i	.	100	Myeloid diff=i;GFP autofluor=0
O=C(NCCc1csc(-c2cccnc2)n1)c1cccc(Cl)c1	i	0	88
C[C@H](CO)N1C[C@H](C)[C@@H](CN(C)CC2CC2)Oc2ccc(NS(=O)(=O)c3cn(C)cn3)cc2C1=O	.	0	.
CC(C)NC(=O)N(C)C[C@@H]1Oc2cc(C3=CCCC3)ccc2S(=O)(=O)N([C@H](C)CO)C[C@@H]1C	.	-1	.
COc1ccc(CC(NC(C)=O)C(=O)NC2CCN(C(=O)c3cnccn3)CC2)cc1 (stereo not given)	i	.	95	Myeloid diff=i;GFP autofluor=0
Cc1ccccc1C(=O)Nc1nnc(S(=O)(=O)N2CCCCCC2)s1	i	0	99	Myeloid diff=i;GFP autofluor=0
CNC[C@H](CC1CCCCC1)NC[C@H](CO)NCC1(c2ccccc2)CC1	i	0	91
Cc1sc2ncnc(N3CCC(C(=O)NNC(=O)COc4ccc(Cl)cc4)CC3)c2c1C	i	0	96
O=C(c1ccc(S(=O)(=O)N2CCOCC2)cc1)N1CCN(c2ccc(F)cc2)CC1	i	.	103	Myeloid diff=i;GFP autofluor=0
C[n+]1ccc(/C=C/c2ccc(Br)cc2)cc1	i	.	119
SMILES	Myeloid diff 2	Xi reactivation	ABCB6 inh 2	others
CN1CCN(C(=O)C[C@H]2CC[C@@H](NC(=O)Nc3ccccc3F)[C@@H](CO)O2)CC1	.	0	.
Cc1ccc(C(=O)O)cc1N1C(=O)c2cccc3c([N+](=O)[O-])ccc(c23)C1=O	.	3	103
CO[C@H]1CN(C)C(=O)c2ccc(NC(=O)C3CC3)cc2OC[C@H](C)N(Cc2cc(F)ccc2F)C[C@H]1C	.	0	.
O=C(CSc1nc2ccccc2c(=O)n1Cc1ccco1)c1ccccc1	i	.	93
C[C@H]1CN([C@@H](C)CO)C(=O)c2cc(NC(=O)c3ccncc3)ccc2O[C@@H]1CN(C)S(=O)(=O)c1cn(C)cn1	.	0	.
CN(C)N=Nc1ccc(-c2cn(Cc3ccccc3)cn2)cc1	i	0	89	Myeloid diff=i;GFP autofluor=0
c1ccc(CNc2ncnc3c2cnn3-c2ccccc2)cc1	?	.	94
CCN(CC)C(=O)C1=C(C)N(Cc2ccc(C(C)(C)C)cc2)C(=O)C(CC(=O)NCCCN(C)C)C1 (stereo not given)	i	0	102	Myeloid diff=i;GFP autofluor=0
COc1ccc(COc2ccsc2C(=O)Nc2ccc(Cl)cc2)cc1	i	.	99	Myeloid diff=i;GFP autofluor=0
CCOc1ccc(N2CC(C(=O)OCC(=O)c3ccc(OC)cc3)CC2=O)cc1 (stereo not given)	i	1	97
COc1ccccc1C(=O)N1C[C@H]2[C@@H](c3ccccc31)[C@H](CO)N2C(=O)Cc1ccccc1	.	0	.
CCn1c(SCC(=O)N2CCN(c3ccc(F)cc3)CC2)nc2ccccc2c1=O	i	.	90	Myeloid diff=i;GFP autofluor=0
COC(=O)Cc1ccc(NC(=S)NCCO)cc1	i	0	94
C[C@H]1CN([C@@H](C)CO)C(=O)c2cc(NC(=O)Nc3ccccc3)ccc2O[C@@H]1CN(C)Cc1ccncc1	.	0	.
COc1ccc(S(=O)(=O)Nc2ccc3c(c2)C(=O)N([C@H](C)CO)C[C@@H](C)[C@@H](CN(C)Cc2ccccc2)OCCCC[C@@H](C)O3)cc1	.	0	.
Cc1ccc(S(=O)(=O)N2CC3C(=O)CC(c4ccccc4)N(S(=O)(=O)c4ccc(C)cc4)C3CC2c2cccc(Cl)c2)cc1 (stereo not given)	+	0	.	Myeloid diff=i;GFP autofluor=1
N#C/C(=C\c1cc(Cl)ccc1O)C(=O)NC1CCCCC1	i	.	104
Cc1nc(SCC(=O)N(C)C2(C#N)CCCCC2)c2ccccc2n1	i	0	106	Myeloid diff=i;GFP autofluor=4
CCC(=O)N1C[C@H](C)[C@H](OC)CN(C)C(=O)c2cc(NC(=O)NC(C)C)ccc2OC[C@@H]1C	.	0	.
COc1ccc(C2=NN(C(=O)c3ccco3)C(c3ccco3)C2)cc1OC (stereo not given)	i	0	82
Cc1ccc(N/C(N)=N/c2nc(C)cc(C)n2)cc1	i	0	98
Cn1c(C(=O)NCCN2CCOCC2)cc2c(=O)n(C)c3ccccc3c21	i	0	99	Myeloid diff=i;GFP autofluor=4
COc1ccc(C(=O)Oc2c(CN3CCOCC3)cc(Cl)c3cccnc23)cc1	.	.	104
